Source: ChEMBL document CHEMBL1123363, “(5-Amino-1,3-dimethyl-1H-pyrazol-4-yl)(2-fluorophenyl)methanones . A series of novel potential antipsychotic agents” (J Med Chem, 1986)
pIC50: −log10 of the molar value. One block for each molecule: values may come before it.

Legend:
[1] = target: Dopamine receptor; assay: Binding affinity against dopamine receptor in rat striatal membrane using [3H]haloperidol; assay type: cell membranes, Striatum
Outline: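 Nonspecific binding defined with (+)-butaclamol at 0.1 μM final. IC50 fitted by nonlinear curve fit from four or five concentrations in triplicate.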

[2] = target: Dopamine receptor (Rattus norvegicus) (UniProt P25115+P19020+P30729+P18901+P61169); assay: Compound was tested for its effect on Dopamine turnover in rat at dose of 10+/-250 mg/kg; assay type: functional, organism-based; details: in the assay text read “64+/-250 mg/kg” for “10+/-250 mg/kg”
Outline: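 Male Long-Evans rats were given vehicle or agent ip 30 min before α-methyl-p-tyrosine (250 mg/kg) and killed 4 h after it. Brain NE and DA were isolated on Sephadex G-10 and measured spectrofluorometrically. Values are percent of vehicle-treated, with at least five determinations per value.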

[3] = tested on: Rattus norvegicus; assay: Antagonized affect on the accumulation of the brain dopamine induced by butyrolactone (GBL) at 25 mg/kg after intraperitoneal administration; assay type: functional; design: scale not given: the % may be the effect or the level left
Outline: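 Rats received test compound ip 30 min before γ-butyrolactone (750 mg/kg ip) and were killed 1 h after GBL. Dopamine in brain minus brain stem and cerebellum (four to six rats) was measured spectrofluorometrically and expressed as % of the GBL-treated group.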

[4] = organism: Rattus norvegicus; assay: Effective dose required for inhibition of conditional avoidance in rats; assay type: functional
Outline: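 Fasted male Wistar rats (150–250 g) were trained to jump to a platform at a buzzer to avoid grid shock (1.1 mA/s). After oral dosing they were tested every 20 min for 6 h over 19 trials, 10 rats per dose, each rat used once. Peak effect was the mean of the four consecutive trials with the largest effect, computed from response latency. ED50 read graphically from at least three doses.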

[5] = target: Muscarinic acetylcholine receptor; assay: Binding affinity against muscarinic receptor in rat brain using [3H]- QNB; assay type: tissue-based
Outline: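 Muscarinic sites in rat brain stem membranes (male Long-Evans, 150–250 g), labelled with [3H]quinuclidinyl benzilate at 0.03 nM final. Oxotremorine at 100 μM final served as the reference displacer. IC50 from four or five concentrations by nonlinear curve fitting.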

[6] = organism: Rattus norvegicus; assay: Effective dose required for inhibition of Sidman avoidance in rats; assay type: functional
Outline: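 Mature male Long–Evans rats, trained on a modified Sidman avoidance schedule in lever-equipped operant chambers, were dosed orally and tested in 6-h sessions. Inhibition was expressed as % of each animal's own nondrug responding. At least three doses were given to four animals, with sessions at least 1 week apart. ED50 from nonlinear regression of dose–effect.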

[7] = target: Beta-1 adrenergic receptor (Rattus norvegicus, UniProt P18090); assay: Binding affinity against the beta-1 adrenergic receptor using [3H]- DHA
Chain of Beta-1 adrenergic receptor (P18090 whole entry): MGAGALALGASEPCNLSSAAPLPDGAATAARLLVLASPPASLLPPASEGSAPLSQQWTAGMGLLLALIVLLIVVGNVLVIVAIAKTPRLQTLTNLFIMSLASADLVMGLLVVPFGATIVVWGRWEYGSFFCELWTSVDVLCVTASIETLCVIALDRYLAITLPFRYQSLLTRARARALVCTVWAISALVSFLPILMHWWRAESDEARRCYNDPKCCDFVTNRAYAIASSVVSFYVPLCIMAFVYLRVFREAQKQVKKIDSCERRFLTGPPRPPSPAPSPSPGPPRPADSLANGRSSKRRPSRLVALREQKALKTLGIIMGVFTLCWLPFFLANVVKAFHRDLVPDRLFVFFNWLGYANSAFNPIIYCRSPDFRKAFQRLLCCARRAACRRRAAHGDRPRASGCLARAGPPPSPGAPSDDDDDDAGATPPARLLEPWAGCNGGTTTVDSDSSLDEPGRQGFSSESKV
Outline: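 β1 sites in rat cerebral cortex membranes (male Long-Evans, 150–250 g) with [3H]dihydroalprenolol at 0.5 nM final. (-)-Alprenolol at 1 μM final defined the reference. IC50 from four or five concentrations by nonlinear curve fit.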

[8] = target: GABA-A receptor; anion channel; assay: Displacement of [3H]-GABA from rat brain Gamma-aminobutyric acid receptor
Outline: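 GABA binding in membranes of rat whole brain minus cerebellum and brain stem (male Long-Evans, 150–250 g), using [3H]-GABA at 25 nM final. GABA at 1 mM final was the reference. IC50 from four or five concentrations by nonlinear curve fitting.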

[9] = tested on: Rattus norvegicus; assay: Compound was tested for serum prolactin assay method in rats at 10 mg/kg dose after peroral administration; assay type: functional; details: route oral
Outline: (§1)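 Seven-week-old male Sprague–Dawley rats, five per group, were dosed orally and killed by decapitation 1 h later. Serum prolactin from trunk blood was measured by radioimmunoassay with [125I]-PRL and expressed as % of control (mean ± SEM).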

[10] = tested on: Rattus norvegicus; assay: Compound was tested for its affect on the accumulation of the dopamine metabolite homovanillic acid (HAV) in the rat striatum at 8 mg/kg dose after peroral administration; assay type: functional; details: route oral
Outline: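 Male Long–Evans rats were dosed orally and decapitated 2 h later. Striatal HVA was isolated on Sephadex G-10 and measured spectrofluorometrically, expressed as % control ± SEM.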

[11] = tested on: Rattus norvegicus; assay: Compound was tested for serum prolactin assay method in rats at 1 mg/kg dose after peroral administration; assay type: functional; details: route oral; outline: as §1
[12] = target: Beta-2 adrenergic receptor (Rattus norvegicus, UniProt P10608); assay: Binding affinity against the beta-2 adrenergic receptor using [3H]- DHA
Chain of Beta-2 adrenergic receptor (P10608 whole entry): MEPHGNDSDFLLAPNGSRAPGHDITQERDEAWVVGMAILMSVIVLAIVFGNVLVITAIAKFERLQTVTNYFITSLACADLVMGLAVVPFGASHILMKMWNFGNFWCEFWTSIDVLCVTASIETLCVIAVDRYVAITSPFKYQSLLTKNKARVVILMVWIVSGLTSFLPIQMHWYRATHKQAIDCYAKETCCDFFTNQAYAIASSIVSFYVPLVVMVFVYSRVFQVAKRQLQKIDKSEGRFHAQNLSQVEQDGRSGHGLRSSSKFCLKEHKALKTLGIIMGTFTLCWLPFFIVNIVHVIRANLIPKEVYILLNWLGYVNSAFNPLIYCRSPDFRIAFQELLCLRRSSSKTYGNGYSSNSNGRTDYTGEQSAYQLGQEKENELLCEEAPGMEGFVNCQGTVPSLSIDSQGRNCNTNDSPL
Outline: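 β2 sites in rat cerebellum membranes (male Long-Evans, 150–250 g) with [3H]dihydroalprenolol at 0.5 nM final. (-)-Alprenolol at 1 μM final defined the reference. IC50 from four or five concentrations by nonlinear curve fit.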

- IC50 [1]: > 10 µM
- Control [2]: 45.6%
Compound: Cc1nn(C)c(NC(=O)CNCCCN2CCCCC2C)c1C(=O)c1ccccc1F (configuration not stated)
- Control [3]: 91.2%

- IC50 [5]: > 10 µM
Compound: Cc1nn(C)c(N)c1C(=O)c1ccccc1F
- ED50 [4]: 18 mg/kg
- ED50 [6]: 20 mg/kg

- pIC50 [7]: < 5.00
- pIC50 [8]: < 5.00
- pIC50 [12]: < 5.00
Compound: CCN(CC)CC(=O)Nc1c(C(=O)c2ccccc2F)c(C)nn1C
- Control [9]: 52.9%
- Control [10]: 131.9%
- Control [11]: 87.4%
